According to ChEMBL document CHEMBL3352262, “Synthesis and structure-activity relationships of pteridine dione and trione monocarboxylate transporter 1 inhibitors” (J Med Chem, 2014):
The source made the active and inactive calls. No cut-off for these calls is given here.

Tests used:
MCF7 [1] = assay: Growth inhibition of human MCF7 cells overexpressing MCT4 up to 10 uM after 4 days by MTT assay; assay type: cell-based; conditions: mcf7, 96 h
How it was run: (§1)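 MCF7 cells engineered to overexpress mouse MCT1 or human MCT4 were seeded at 2000/well and compound was added the next day. Cells were cultured 4 days in 5% CO2, then given MTT reagent for 5 h and solubilized with 2-propanol/0.04 N HCl. Absorbance was read at 570 and 630 nm, in triplicate. The highest concentration tested on MCF7_MCT4 cells was 10 μM.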

Raji = assay: Growth inhibition of human Raji cells after 96 hrs by MTT assay; assay type: functional, cell-based
How it was run: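 Human Raji Burkitt lymphoma cells were seeded at 20000/well and cultured with compound or vehicle for 4 days (96 h) in 5% CO2. MTT reagent was added for 5 h, then 2-propanol/0.04 N HCl, and absorbance was read at 570 and 630 nm. EC50 came from curve fitting.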

MCF7 [2] = assay: Growth inhibition of human MCF7 cells overexpressing MCT1 after 4 days by MTT assay; assay type: functional, cell-based; conditions: MCF7, 96 h; how it was run: as §1
[3] = molecular target: T1, Monocarboxylate transporter 4 (Homo sapiens) (UniProt O15427); assay: Inhibition of MCT4 (unknown origin) overexpressed in human MCF7 cells assessed as inhibition of transporter-mediated [14C]lactate transport after 10 mins by scintillation counting; assay type: cell-based
T1 sequence (whole entry): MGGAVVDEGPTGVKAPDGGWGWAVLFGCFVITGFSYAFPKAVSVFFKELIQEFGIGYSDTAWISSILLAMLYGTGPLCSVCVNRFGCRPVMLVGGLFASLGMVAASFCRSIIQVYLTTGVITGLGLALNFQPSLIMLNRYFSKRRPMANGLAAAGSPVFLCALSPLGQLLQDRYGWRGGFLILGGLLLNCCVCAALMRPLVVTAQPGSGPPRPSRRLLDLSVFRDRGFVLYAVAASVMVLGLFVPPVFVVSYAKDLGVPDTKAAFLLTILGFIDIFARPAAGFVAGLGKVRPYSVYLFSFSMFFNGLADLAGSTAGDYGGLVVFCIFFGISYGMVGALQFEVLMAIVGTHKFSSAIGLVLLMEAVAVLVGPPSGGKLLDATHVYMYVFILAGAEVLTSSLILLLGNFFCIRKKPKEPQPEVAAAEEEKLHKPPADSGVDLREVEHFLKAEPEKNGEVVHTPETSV

MCF7 [4] = assay: Growth inhibition of human MCF7 cells overexpressing MCT4 after 4 days by MTT assay; assay type: cell-based; conditions: MCF7, 96 h; how it was run: as §1
MCF7 [5] = assay: Growth inhibition of human MCF7 cells overexpressing MCT4 at 10 uM after 4 days by MTT assay; assay type: cell-based; conditions: mcf7, 96 h; how it was run: as §1

Row | EC50 (Raji) [nM] | SMILES | also measured
1 | 58 | CC(C)Cn1c(=O)n(C)c(=O)c2nc(CCCCCO)c(Cc3cccc4ccccc34)nc21 | Activity (MCF7 [1]): Non-toxic
2 | > 10000 | CC(C)Cn1c(=O)n(C)c(=O)c2nc(C(=O)NCCCO)c(Cc3cccc4ccccc34)nc21 | –
3 | 6020 | CC(C)Cn1c(=O)n(C)c(=O)c2nc(-c3[nH]nnc3CCCO)c(Cc3cccc4ccccc34)nc21 | –
4 | 37 | CC(C)Cn1c(=O)n(C)c(=O)c2nc(SCCCCO)c(Cc3cccc4ccccc34)nc21 | Activity (MCF7 [1]): Non-toxic
5 | > 10000 | Cc1n[nH]c(C)c1Cc1nc2c(nc1CCCCCO)c(=O)n(C)c(=O)n2CC(C)C | –
6 | 5780 | COCCCCCc1nc2c(=O)n(C)c(=O)n(CC(C)C)c2nc1Cc1cccc2ccccc12 | –
7 | 285 | CC(C)Cn1c(=O)n(C)c(=O)c2nc(CCCCO)c(Cc3cccc4ccccc34)nc21 | –
8 | 3750 | CC(C)Cn1c(=O)n(C)c(=O)c2nc(S(=O)(=O)CCCO)c(Cc3cccc4ccccc34)nc21 | –
9 | 2850 | CC(C)Cn1c(=O)n(C)c(=O)c2nc(SCCO)c(Cc3cccc4ccccc34)nc21 | –
10 | 18 | Cc1n[nH]c(C)c1Cc1sc2c(c1C(=O)N1C[C@H](O)CO1)c(=O)n(C)c(=O)n2CC(C)C | –
11 | > 10000 | CC(C)Cn1c(=O)n(C)c(=O)c2nc(-c3nnn(C)c3CCCO)c(Cc3cccc4ccccc34)nc21 | –
12 | 1990 | CC(C)Cn1c(=O)n(C)c(=O)c2nc([S+]([O-])CCCO)c(Cc3cccc4ccccc34)nc21 (stereo not drawn) | –
13 | 151 | CC(C)Cn1c(=O)n(C)c(=O)c2nc(SCCCO)c(Cc3cccc4ccccc34)nc21 | –
14 | 0.5 | CC(C)Cc1nn(C)c(=O)c2c(SCCCO)n(Cc3cccc4ccccc34)cc12 | EC50 (MCF7 [2]): 21 nM; inhibition [3]: inactive; EC50 (MCF7 [4]): > 10 µM
15 | 1690 | CC(C)Cn1c(=O)n(C)c(=O)c2nc(CCCCCCO)c(Cc3cccc4ccccc34)nc21 | –
16 | > 10000 | CC(C)Cn1c(=O)n(C)c(=O)c2[nH]c(=O)c(Cc3cccc4ccccc34)nc21 | –
17 | > 10000 | CC(C)Cn1c(=O)n(C)c(=O)c2c1nc(Cc1cccc3ccccc13)c(=O)n2CCCCCCO | –
18 | > 10000 | CC(C)Cn1c(=O)n(C)c(=O)c2nc(-c3c(CCCO)nnn3C)c(Cc3cccc4ccccc34)nc21 | –
19 | > 10000 | CC(C)Cn1c(=O)n(C)c(=O)c2nc(C(=O)N(C)CCCO)c(Cc3cccc4ccccc34)nc21 | –
20 | 150 | CC(C)Cn1c(=O)n(C)c(=O)c2c1nc(Cc1cccc3ccccc13)c(=O)n2CCCCO | –
21 | 70 | CC(C)Cn1c(=O)n(C)c(=O)c2nc(/C=C\CCCO)c(Cc3cccc4ccccc34)nc21 | Activity (MCF7 [5]): Toxic
22 | 1420 | CC(C)Cn1c(=O)n(C)c(=O)c2c1nc(Cc1cccc3ccccc13)c(=O)n2CCCCCO | –
